Test results reported in ChEMBL document CHEMBL4041479, “Piperlongumine (piplartine) and analogues: Antiproliferative microtubule-destabilising agents” (Eur J Med Chem, 2017).
The source made the active and inactive calls. No cut-off for these calls is given here.

How the values were obtained:
[1] = test system: MCF7; test: Antiproliferative activity in human MCF7 cells assessed as cell viability after 48 hrs by alamarBlue assay; assay type: functional, cell-based; conditions: MCF7, 48 h
Procedure, shortened: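 Cells were seeded at 2.5×10^4 cells/mL and treated after 24 h with vehicle (0.1% v/v ethanol) or a dose range (0.1–20 μM) for 48 h at 37 °C in 5% CO2. Media-only blanks were subtracted, and viability is given as % of vehicle. Sextuplicate wells, three independent experiments.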

[2] = test system: MCF-10A; test: Cytotoxicity in human MCF10A cells at 1 uM after 24 to 48 hrs by alamarBlue assay; assay type: cell-based
[3] = test system: MCF-10A; test: Cytotoxicity in human MCF10A cells at 5 uM at 24 hrs by alamarBlue assay; assay type: cell-based
[4] = test system: MCF-10A; test: Cytotoxicity in human MCF10A cells at 5 uM at 48 hrs by alamarBlue assay; assay type: cell-based
[5] = test system: MCF7; test: Induction of reactive oxygen species generation in human MCF7 cells assessed as decrease in cell viability at 5 to 20 uM in presence of N-acetyl cysteine after 48 hrs by alamarBlue assay; assay type: functional, cell-based
Procedure, shortened: (§1)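 MCF-7 cells were seeded at 2.5×10^4 cells/mL and left to adhere. They were pre-treated 1 h with N-acetyl cysteine (1 mM) or Trolox (100 μM), then exposed to test agents for 48 h. Viability was measured by alamarBlue fluorescence as % of ethanol vehicle control. Mean of three independent experiments.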

[6] = test system: MCF7; test: Induction of reactive oxygen species generation in human MCF7 cells assessed as decrease in cell viability at 5 to 20 uM in presence of trolox after 48 hrs by alamarBlue assay; assay type: functional, cell-based; procedure, shortened: as §1
[7] = species on record: Homo sapiens; test: Induction of tubulin depolymerization in human MCF7 cells at 1 uM after 4 hrs by Western blot method; assay type: cell-based
Procedure, shortened: (§2)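 MCF-7 (1×10^6/well) or Jurkat cells were treated for 4 h with 1–20 μM or 0.1% ethanol. Cells were lysed in microtubule-preserving buffer (0.1 M PIPES pH 6.9, 2 M glycerol, 5 mM MgCl2, 2 mM EGTA, 0.5% Triton X-100, 4 μM paclitaxel) and centrifuged at 20,000g for 45 min. Soluble (supernatant) and polymer (pellet) fractions, 30 μg protein each, were immunoblotted for α-tubulin with a GAPDH loading control. Three experiments.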

[8] = species on record: Homo sapiens; test: Induction of tubulin depolymerization in human Jurkat cells at 1 uM after 4 hrs by Western blot method; assay type: cell-based; procedure, shortened: as §2
[9] = test system: MCF7; test: Induction of reactive oxygen species generation in human MCF7 cells assessed as decrease in cell viability at 10 uM in presence of N-acetyl cysteine after 48 hrs by alamarBlue assay; assay type: functional, cell-based; procedure, shortened: as §1

SMILES	IC50 [1]	Activity [2]	Activity [3]	Activity [4]	Activity [7]	Activity [8]	other results
COc1cccc(/C=C/C(=O)N2CCC=CC2=O)c1	7.5 µM	Non-Toxic	> 90%	> 80%			
COc1cc(OC)c(OC)cc1/C=C/C(=O)N1CCC=CC1=O	3.4 µM	Non-Toxic	> 90%	> 80%			Activity [5]: inactive; Activity [6]: inactive
CC(=O)O[C@H]1C(=O)[C@@]2(C)[C@H]([C@H](OC(=O)c3ccccc3)[C@]3(O)C[C@H](OC(=O)[C@H](O)[C@@H](NC(=O)c4ccccc4)c4ccccc4)C(C)=C1C3(C)C)[C@]1(OC(C)=O)CO[C@@H]1C[C@@H]2O					inactive	inactive	
COC(=O)Nc1nc2cc(C(=O)c3cccs3)ccc2[nH]1					Active	Active	
COc1cc(/C=C/C(=O)c2ccccc2)cc(OC)c1OC							Activity [9]: inactive
